Assay [1] in a line: Displacement of [125I]-IMPY from amyloid beta (1 to 42) fibrils after 2 hrs by gamma-counting analysis. In short, it runs like this:
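Competition binding with aggregated Aβ1-42 fibrils and [125I]IMPY (60000−100000 cpm/100 μL) in 0.05% BSA (1 mL total); inhibitors 10⁻⁴−10^−8.5 M in ethanol. Incubated 37 °C for 2 h, then GF/B vacuum filtration with PBS (0.02 M, pH 7.4) washes and γ counting. Three repeats; IC50 converted to Ki by Cheng−Prusoff.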
(Displacement assays read how much labelled ligand stays bound in the presence of the test substance.)

The species entered for assay [2] is Mus musculus. Nature of the assay: Binding affinity to amyloid beta plaques in transgenic C57BL6 mouse cortex expressing APP Swedish mutant/PSEN1 at 370 KBq/100 ul after 1 hr by thioflavinS-staining method. Conditions: tested as the 18F-labelled form. In short, it runs like this: (§1)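 Paraffin brain sections from 12-month-old Tg mice (C57BL6, APPswe/PSEN1) and age-matched controls, deparaffinized through xylene and graded ethanol, then PBS (0.2 M, pH 7.4) 30 min. Incubated with 18F tracer (370 KBq per 100 μL) 1 h at room temperature, washed in 40% EtOH, rinsed in water, then phosphor plate exposure 2 h. The same sections were afterwards stained with 0.125% thioflavin S in 10% EtOH for 3 min and washed in 40% EtOH.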

The species entered for assay [3] is Mus musculus. Nature of the assay: Binding affinity to amyloid beta plaques in transgenic C57BL6 mouse hippocampus expressing APP Swedish mutant/PSEN1 at 370 KBq/100 ul after 1 hr by autoradiographic analysis. Type of assay: tissue-based. Conditions: tested as the 18F-labelled form. In short, it runs like this:
as §1

The species entered for assay [4] is Mus musculus. Nature of the assay: Binding affinity to amyloid beta plaques in transgenic C57BL6 mouse hippocampus expressing APP Swedish mutant/PSEN1 at 370 KBq/100 ul after 1 hr by thioflavinS-staining method. In kind it is tissue-based. The settings on record: tested as the 18F-labelled form. In short, it runs like this:
as §1

The species entered for assay [5] is Mus musculus. Nature of the assay: Binding affinity to amyloid beta plaques in transgenic C57BL6 mouse cortex expressing APP Swedish mutant/PSEN1 at 370 KBq/100 ul after 1 hr by autoradiographic analysis. Conditions: tested as the 18F-labelled form. In short, it runs like this:
as §1

The source made the active and inactive calls. No cut-off for these calls is given here.

By Ki is commonly meant the equilibrium dissociation constant of an inhibitor or competing ligand from its target. The molecule `CN(C)c1ccc(-c2nc3cc(OCCOCCF)ccc3o2)cn1` registered a Ki in assay [1] of 7.3 nM.
In assay [1], `CNc1ccc(-c2nc3ccc(OCCOCCF)cc3s2)cn1` gave a Ki of 29.7 nM.
In assay [1], `CN(C)c1ccc(-c2nc3ccc(OCCOCCF)cc3s2)cn1` came in with a Ki of 4.6 nM.
On the same count and under the same terms, as for `CN(C)c1ccc(-c2nc3ccc(OCCF)cc3s2)cn1`, the figure is 2.7 nM.
As to `CN(C)c1ccc(-c2nc3cc(OCCF)ccc3o2)cn1`, the result in assay [2], in assay [3], in assay [4] and in assay [5] was Active. For the same molecule, the Ki in assay [1] was found to be 2.7 nM.

For the origin of these results see ChEMBL document CHEMBL2177098, “Synthesis and evaluation of novel ¹⁸F labeled 2-pyridinylbenzoxazole and 2-pyridinylbenzothiazole derivatives as ligands for positron emission tomography (PET) imaging of β-amyloid plaques” (J Med Chem, 2012).
